Assay results taken from ChEMBL document CHEMBL4308915, “Synthesis of novel pyrazoline derivatives and the evaluation of death mechanisms involved in their antileukemic activity” (Bioorg Med Chem, 2019).
The source made the active and inactive calls. No cut-off for these calls is given here.

Tests used:
PBMC [1] = test: Cytotoxicity against human PBMC assessed as reduction in cell viability after 48 hrs by MTT assay; type: cell-based
Jurkat [2] = test: Antiproliferative activity against human Jurkat cells assessed as reduction in KI-67 expression at 33.7 uM after 12 hrs by flow cytometric analysis; type: functional, cell-based
[3] = Selectivity index, ratio of IC50 for human PBMC to IC50 for human K562 cells after 24 hrs; type: toxicity; settings: PBMC versus K562 cells, read-out: Ratio IC50
Summary of the method: (§1)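 MTT viability after 24 h exposure to 1-100µM; untreated control OD taken as 100%. IC50 by curve fitting in each line and in PBMC from six healthy donors (Ficoll-Hypaque). SI = IC50 PBMC / IC50 tumor line; SI ≥5 high, 2–5 moderate, <2 low.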

Jurkat [4] = test: Induction of apoptosis in human Jurkat cells assessed as increase in caspase-3 expression at 33.7 uM after 12 hrs by flow cytometric analysis relative to control; type: functional
Jurkat [5] = test: Induction of apoptosis in human Jurkat cells assessed as increase in loss of membrane integrity at 33.7 uM by acridine orange/ethidium bromide staining-based fluorescence microscopic analysis; type: functional, cell-based
Jurkat [6] = test: Induction of apoptosis in human Jurkat cells assessed as increase in membrane blebbing at 33.7 uM by acridine orange/ethidium bromide staining-based fluorescence microscopic analysis; type: functional, cell-based
PBL = test: Cytotoxicity against acute leukemia patient-derived PBL cells assessed as reduction in cell viability after 24 hrs; type: functional, cell-based; settings: Homo sapiens
Summary of the method: (§2)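 Mononuclear cells from acute leukemia patient samples (peripheral blood or bone marrow, taken before first treatment at diagnosis or relapse) isolated by Ficoll-Hypaque.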

Jurkat [7] = test: Induction of apoptosis in human Jurkat cells assessed as increase in Bax expression at 33.7 uM after 12 hrs by flow cytometric analysis relative to control; type: functional
K562 [8] = test: Induction of apoptosis in human K562 cells assessed as decrease in survivin level at 55.7 uM after 12 hrs by flow cytometric analysis relative to control; type: functional
K562 [9] = test: Induction of apoptosis in human K562 cells assessed as increase in Bax expression at 55.7 uM after 12 hrs by flow cytometric analysis relative to control; type: functional
B16-F10 [10] = test: Cytotoxicity against mouse B16F10 cells assessed as reduction in cell viability after 24 hrs by MTT assay; type: functional, cell-based; settings: B16-F10, 24 h
Summary of the method: (§3)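 MTT viability after 24 h exposure. Cells seeded at 5x10^4 per well and tested at 1-100 µM. Optical density of untreated cells set as 100% viable. IC50 derived by curve fitting. PBMC from healthy non-smoking volunteers, isolated by Ficoll-Hypaque.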

Jurkat [11] = test: Induction of apoptosis in human Jurkat cells assessed as reduction in cells with intact mitochondrial membrane potential at 33.7 uM after 12 hrs by flow cytometric analysis relative to control; type: functional; parameters: scale not given: the % may be the effect or the level left
K562 [12] = test: Cytotoxicity against human K562 cells assessed as reduction in cell viability after 24 hrs by MTT assay; type: functional, cell-based; settings: K562, 24 h; summary of the method: as §3
PBMC [13] = test: Cytotoxicity against human PBMC assessed as reduction in cell viability after 72 hrs by MTT assay; type: cell-based
[14] = Hemolytic activity in human RBC at 9 times IC50 relative to control; type: ADME, cell-based, Erythrocyte; settings: red blood cells (erythrocytes), read-out: Activity
Summary of the method: (§4)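 RBC from healthy non-smoking volunteers incubated with increasing concentrations of the selected pyrazolines. Saline served as the 0% lysis control and distilled water as the 100% lysis control. Percent hemolysis calculated relative to these controls.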

Jurkat [15] = test: Induction of apoptosis in human Jurkat cells assessed as increase in chromatin condensation at 33.7 uM by acridine orange/ethidium bromide staining-based fluorescence microscopic analysis; type: functional, cell-based
K562 [16] = test: Induction of apoptosis in human K562 cells assessed as increase in FasR expression at 55.7 uM after 12 hrs by flow cytometric analysis relative to control; type: functional
Jurkat [17] = test: Induction of apoptosis in human Jurkat cells assessed as increase in FasR expression at 33.7 uM after 12 hrs by flow cytometric analysis relative to control; type: functional
K562 [18] = test: Induction of apoptosis in human K562 cells assessed as increase in membrane blebbing at 55.7 uM by acridine orange/ethidium bromide staining-based fluorescence microscopic analysis; type: functional, cell-based
K562 [19] = test: Cytotoxicity against human K562 cells assessed as reduction in cell viability after 72 hrs by MTT assay; type: functional, cell-based; settings: K562, 72 h
Daudi [20] = test: Cytotoxicity against human Daudi cells assessed as reduction in cell viability after 24 hrs by MTT assay; type: functional, cell-based; summary of the method: as §3
Jurkat [21] = test: Induction of apoptosis in human Jurkat cells at 33.7 uM after 12 hrs by Annexin-V FITC staining-based flow cytometry relative to control; type: functional
[22] = Selectivity index, ratio of IC50 for human PBMC to IC50 for human Daudi cells after 24 hrs; summary of the method: as §1
K562 [23] = test: Induction of apoptosis in human K562 cells at 55.7 uM after 12 hrs by Annexin-V FITC staining-based flow cytometry relative to control; type: functional
Jurkat [24] = test: Induction of apoptosis in human Jurkat cells assessed as decrease in survivin level at 33.7 uM after 12 hrs by flow cytometric analysis relative to control; type: functional
Jurkat [25] = test: Induction of apoptosis in human Jurkat cells assessed as increase in AIF release at 33.7 uM after 12 hrs by flow cytometric analysis relative to control; type: functional
B16-F10 [26] = test: Cytotoxicity against mouse B16F10 cells assessed as reduction in cell viability after 48 hrs by MTT assay; type: functional, cell-based; settings: B16-F10, 48 h
[27] = Selectivity index, ratio of IC50 for human PBMC to IC50 for mouse B16F10 cells after 24 hrs; type: toxicity; settings: PBMC versus B16F10 cells, read-out: Ratio IC50; summary of the method: as §1
[28] = Hemolytic activity in human RBC at 2 times IC50 relative to control; type: ADME, cell-based, Erythrocyte; settings: red blood cells (erythrocytes), read-out: Activity; summary of the method: as §4
[29] = Hemolytic activity in human RBC at 15 times IC50 relative to control; type: ADME, cell-based, Erythrocyte; settings: red blood cells (erythrocytes), read-out: Activity; summary of the method: as §4
K562 [30] = test: Cell cycle arrest in human K562 cells assessed as increase in accumulation at G0/G1 phase at 55.7 uM after 12 hrs by propidium iodide/RNAse staining based flow cytometric analysis relative to control; type: functional
K562 [31] = test: Induction of apoptosis in human K562 cells assessed as increase in caspase-3 expression at 55.7 uM after 12 hrs by flow cytometric analysis; type: functional, cell-based
Daudi [32] = test: Cytotoxicity against human Daudi cells assessed as reduction in cell viability after 72 hrs by MTT assay; type: functional, cell-based
K562 [33] = test: Antiproliferative activity against human K562 cells assessed as reduction in KI-67 expression at 55.7 uM after 12 hrs by flow cytometric analysis; type: functional, cell-based
K562 [34] = test: Cytotoxicity against human K562 cells assessed as reduction in cell viability after 48 hrs by MTT assay; type: functional, cell-based; settings: K562, 48 h
Daudi [35] = test: Cytotoxicity against human Daudi cells assessed as reduction in cell viability after 48 hrs by MTT assay; type: functional, cell-based
[36] = Hemolytic activity in human RBC at 3 times IC50 relative to control; type: ADME, cell-based, Erythrocyte; settings: red blood cells (erythrocytes), read-out: Activity; summary of the method: as §4
K562 [37] = test: Induction of apoptosis in human K562 cells assessed as increase in loss of membrane integrity at 55.7 uM by acridine orange/ethidium bromide staining-based fluorescence microscopic analysis; type: functional, cell-based
[38] = Selectivity index, ratio of IC50 for human PBMC to IC50 for human Jurkat cells after 24 hrs; type: toxicity; settings: PBMC versus Jurkat cells, read-out: Ratio IC50; summary of the method: as §1
Jurkat [39] = test: Cytotoxicity against human Jurkat cells assessed as reduction in cell viability after 48 hrs by MTT assay; type: functional, cell-based
B16-F10 [40] = test: Cytotoxicity against mouse B16F10 cells assessed as reduction in cell viability after 72 hrs by MTT assay; type: functional, cell-based; settings: B16-F10, 72 h
Jurkat [41] = test: Cell cycle arrest in human Jurkat cells assessed as increase in accumulation at S phase at 33.7 uM after 12 hrs by propidium iodide/RNAse staining based flow cytometric analysis; type: functional
Jurkat [42] = test: Cytotoxicity against human Jurkat cells assessed as reduction in cell viability after 72 hrs by MTT assay; type: functional, cell-based
Jurkat [43] = test: Induction of DNA fragmentation in human Jurkat cells assessed as increase in ladder formation at 33.7 uM after 12 hrs by ethidium bromide staining based agarose gel electrophoresis method; type: functional, cell-based
[44] = Hemolytic activity in human RBC at 1 time IC50 relative to control; type: ADME, cell-based, Erythrocyte; settings: red blood cells (erythrocytes), read-out: Activity; summary of the method: as §4
K562 [45] = test: Induction of apoptosis in human K562 cells assessed as reduction in cells with intact mitochondrial membrane potential at 55.7 uM after 12 hrs by flow cytometric analysis relative to control; type: functional; parameters: scale not given: the % may be the effect or the level left
Jurkat [46] = test: Cytotoxicity against human Jurkat cells assessed as reduction in cell viability after 24 hrs by MTT assay; type: functional, cell-based; summary of the method: as §3
PBMC [47] = test: Cytotoxicity against human PBMC assessed as reduction in cell viability after 24 hrs by MTT assay; type: cell-based
[48] = Hemolytic activity in human RBC at 12 times IC50 relative to control; type: ADME, cell-based, Erythrocyte; settings: red blood cells (erythrocytes), read-out: Activity; summary of the method: as §4
[49] = (§5) Cytotoxicity against acute leukemia patient-derived bone marrow cells assessed as reduction in cell viability after 24 hrs; type: functional, cell-based; settings: Homo sapiens; summary of the method: as §2
Homo sapiens = species: Homo sapiens; test: as §5; type: functional, cell-based; summary of the method: as §2
K562 [50] = test: Induction of apoptosis in human K562 cells assessed as increase in chromatin condensation at 55.7 uM by acridine orange/ethidium bromide staining-based fluorescence microscopic analysis; type: functional, cell-based

COc1cc(C2=NN(C(C)=O)C(c3ccc4ccccc4c3)C2)cc(OC)c1OC (stereo not drawn)
IC50 (PBMC [1]): 105 µM | Activity (Jurkat [2]): Active | selectivity ratio at 24 h [3]: 8.9 | Activity (Jurkat [4]): 6.6% | Activity (Jurkat [5]): Active | Activity (Jurkat [6]): Active | Activity (PBL): Dose-dependent effect | IC50 (PBL): 27.7 to 139 µM | Activity (Jurkat [7]): 20.5% | Activity (K562 [8]): 22.2% | Activity (K562 [9]): 16.8% | IC50 (B16-F10 [10]): 72.3 µM | Activity (Jurkat [11]): 41% | IC50 (K562 [12]): 55.7 µM | IC50 (PBMC [13]): 55.3 µM | hemolysis at 9 times IC50 [14]: 2.4% | Activity (Jurkat [15]): Active | Activity (K562 [16]): 34.3% | Activity (Jurkat [17]): 30.3% | Activity (K562 [18]): Active | IC50 (K562 [19]): 15.5 µM | IC50 (Daudi [20]): 46.2 µM | Activity (Jurkat [21]): 29.2% | Ratio IC50 [22]: 10.7 | Activity (K562 [23]): 18.8% | Activity (Jurkat [24]): 21.4% | Activity (Jurkat [25]): 6% | IC50 (B16-F10 [26]): 56.6 µM | selectivity ratio at 24 h [27]: 6.9 | hemolysis at 2 times IC50 [28]: 1.5% | hemolysis at 15 times IC50 [29]: 6.4% | Activity (K562 [30]): 7.4% | Activity (K562 [31]): inactive | IC50 (Daudi [32]): 5.1 µM | Activity (K562 [33]): Active | IC50 (K562 [34]): 21.9 µM | IC50 (Daudi [35]): 20.2 µM | hemolysis at 3 times IC50 [36]: 1.6% | Activity (K562 [37]): Active | selectivity ratio at 24 h [38]: 14.7 | IC50 (Jurkat [39]): 27.7 µM | IC50 (B16-F10 [40]): 23.3 µM | Activity (Jurkat [41]): inactive | IC50 (Jurkat [42]): 25.3 µM | Activity (Jurkat [43]): Active | hemolysis at 1 times IC50 [44]: 1.9% | Activity (K562 [45]): 26% | IC50 (Jurkat [46]): 33.7 µM | IC50 (PBMC [47]): 497 µM | hemolysis at 12 times IC50 [48]: 3.2% | IC50 [49]: 16.2 to 44.6 µM | Activity (Homo sapiens): Dose-dependent effect | Activity (K562 [50]): Active
